Test results published in ChEMBL document CHEMBL1138050, “Furan-2-ylmethylene thiazolidinediones as novel, potent, and selective inhibitors of phosphoinositide 3-kinase gamma” (J Med Chem, 2006).
Activity calls are given as the source filed them. The calls are words filed in the database; no cut-off is given here.

Experiments:
[1] = molecular target: T1, Phosphatidylinositol 4,5-bisphosphate 3-kinase catalytic subunit gamma isoform (Homo sapiens, UniProt P48736); experiment: Inhibition of human PI3Kgamma at 1 uM
Method in brief: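 Primary screen of PI3Kγ lipid kinase (SPA, ATP/[γ33P]ATP with PtdIns substrate); percent inhibition at 1 µM compound.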
Target sequence in this assay (P48736 whole entry, looked up, canonical isoform): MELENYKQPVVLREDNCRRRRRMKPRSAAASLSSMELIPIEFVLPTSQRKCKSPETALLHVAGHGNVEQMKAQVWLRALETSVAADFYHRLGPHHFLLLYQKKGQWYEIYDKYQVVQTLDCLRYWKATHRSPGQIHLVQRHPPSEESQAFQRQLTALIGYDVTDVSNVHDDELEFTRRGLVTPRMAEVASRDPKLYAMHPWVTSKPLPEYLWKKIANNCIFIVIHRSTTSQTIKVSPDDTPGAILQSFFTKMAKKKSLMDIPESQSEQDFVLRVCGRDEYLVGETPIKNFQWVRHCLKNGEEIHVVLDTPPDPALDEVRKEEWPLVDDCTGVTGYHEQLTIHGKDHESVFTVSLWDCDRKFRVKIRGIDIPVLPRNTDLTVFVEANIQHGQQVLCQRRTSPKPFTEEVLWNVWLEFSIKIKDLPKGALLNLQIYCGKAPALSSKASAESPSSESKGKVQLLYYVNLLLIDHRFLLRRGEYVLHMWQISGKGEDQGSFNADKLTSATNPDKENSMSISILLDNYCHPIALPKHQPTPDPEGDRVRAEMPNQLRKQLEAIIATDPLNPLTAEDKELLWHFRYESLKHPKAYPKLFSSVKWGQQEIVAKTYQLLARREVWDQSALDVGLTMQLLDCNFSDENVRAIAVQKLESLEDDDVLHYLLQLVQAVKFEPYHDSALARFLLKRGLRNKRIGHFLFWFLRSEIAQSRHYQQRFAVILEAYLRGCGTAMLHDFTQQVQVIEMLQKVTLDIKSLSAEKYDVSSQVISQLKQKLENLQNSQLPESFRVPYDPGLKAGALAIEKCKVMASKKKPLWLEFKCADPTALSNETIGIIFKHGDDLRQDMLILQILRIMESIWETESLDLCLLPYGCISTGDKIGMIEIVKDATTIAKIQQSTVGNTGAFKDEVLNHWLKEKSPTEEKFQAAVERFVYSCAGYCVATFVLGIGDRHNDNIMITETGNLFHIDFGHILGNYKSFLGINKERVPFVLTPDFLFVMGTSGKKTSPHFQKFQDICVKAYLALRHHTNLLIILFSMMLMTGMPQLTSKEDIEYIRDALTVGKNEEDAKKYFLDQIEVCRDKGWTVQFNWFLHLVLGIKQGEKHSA

[2] = molecular target: Phosphatidylinositol 4,5-bisphosphate 3-kinase catalytic subunit alpha isoform (Homo sapiens, UniProt P42336); experiment: Inhibition of human PI3Kalpha
Phosphatidylinositol 4,5-bisphosphate 3-kinase catalytic subunit alpha isoform, sequence (P42336 whole entry, canonical isoform): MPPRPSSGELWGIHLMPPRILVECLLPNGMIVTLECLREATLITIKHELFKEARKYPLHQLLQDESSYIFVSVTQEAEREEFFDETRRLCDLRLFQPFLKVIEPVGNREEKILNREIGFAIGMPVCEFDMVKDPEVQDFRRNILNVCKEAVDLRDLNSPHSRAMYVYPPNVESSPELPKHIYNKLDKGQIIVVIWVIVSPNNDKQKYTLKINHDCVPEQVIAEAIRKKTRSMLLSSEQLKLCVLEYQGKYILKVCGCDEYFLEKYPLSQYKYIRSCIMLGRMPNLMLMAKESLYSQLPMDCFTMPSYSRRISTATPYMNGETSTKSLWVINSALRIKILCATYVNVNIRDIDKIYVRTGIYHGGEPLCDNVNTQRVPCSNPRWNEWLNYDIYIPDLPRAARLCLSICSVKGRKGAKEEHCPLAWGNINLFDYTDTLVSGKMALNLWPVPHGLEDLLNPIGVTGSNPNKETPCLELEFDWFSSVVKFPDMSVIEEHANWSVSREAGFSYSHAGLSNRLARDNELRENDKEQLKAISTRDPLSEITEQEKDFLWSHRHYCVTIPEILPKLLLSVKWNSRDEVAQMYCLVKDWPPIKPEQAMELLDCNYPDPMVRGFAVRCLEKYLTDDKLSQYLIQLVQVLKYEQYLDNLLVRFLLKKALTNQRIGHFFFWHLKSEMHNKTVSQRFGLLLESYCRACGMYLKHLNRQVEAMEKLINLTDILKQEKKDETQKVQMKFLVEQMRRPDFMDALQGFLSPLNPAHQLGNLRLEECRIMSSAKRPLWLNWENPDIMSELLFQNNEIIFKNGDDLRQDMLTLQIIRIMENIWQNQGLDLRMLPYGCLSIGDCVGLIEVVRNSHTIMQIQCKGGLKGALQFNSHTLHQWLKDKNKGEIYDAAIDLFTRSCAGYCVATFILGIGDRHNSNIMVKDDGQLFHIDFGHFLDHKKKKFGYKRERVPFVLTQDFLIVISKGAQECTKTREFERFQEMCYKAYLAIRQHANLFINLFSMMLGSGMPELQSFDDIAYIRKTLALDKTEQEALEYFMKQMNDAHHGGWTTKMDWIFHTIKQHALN

[3] = molecular target: T1, Phosphatidylinositol 4,5-bisphosphate 3-kinase catalytic subunit gamma isoform; experiment: Inhibition of human PI3Kgamma
Target sequence in this assay (P48736 whole entry, canonical isoform): as the sequence (P48736 whole entry, looked up, canonical isoform) above

[4] = tested on: THP-1; experiment: Inhibition of CSF-1-induced PKB/Akt phosphorylation in THP1 cells; details: Homo sapiens
[5] = tested on: RAW264.7; experiment: Inhibition of C5a-mediated PKB/Akt phosphorylation in mouse Raw264 macrophage; assay type: functional, cell-based
Method in brief: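 Raw-264 murine macrophages starved 3 h in serum-free medium, pretreated 30 min with inhibitor or DMSO, then stimulated 5 min with 50 nM C5a. Phospho-Ser-473 Akt measured by ELISA. Concentration-response; IC50. Mean ± standard deviation of four independent experiments done in triplicate.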

[6] = tested on: THP-1; experiment: Inhibition of MCP1-induced chemotaxis of THP1 cells; assay type: functional, cell-based; details: Homo sapiens
[7] = tested on: THP-1; experiment: Inhibition of MCP1-induced PKB/Akt phosphorylation in THP1 cells; assay type: functional, cell-based; details: Homo sapiens
Method in brief: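 THP-1 monocytes starved 3 h in serum-free medium and pretreated with inhibitor or DMSO (15 min in methods; 20 min in figure legend). Stimulated with 100 nM MCP-1/CCL2 for 30 s, or with 50 ng/mL CSF-1 for 5 min. Phospho-Ser-473 and total Akt detected by Western blot and quantified.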

[8] = tested on: Mast cell; experiment: Inhibition of SCF-induced PKB/Akt phosphorylation in mouse mast cells at 20 uM; assay type: functional, cell-based
Method in brief: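 Bone marrow mast cells from 4- to 8-week-old wild-type mice, derived ≥4 weeks in 20 ng/mL SCF plus 20 ng/mL IL-3 and confirmed c-kit+ by FACS. Cells at 2.5 × 10^6/mL starved 24 h without SCF/IL-3, preincubated 20 min with compound or 1% DMSO, stimulated 15 min at 37 °C with 20 ng/mL SCF. Fixed in 1.5% paraformaldehyde, permeabilized with 0.2% Triton X-100, phospho-Ser-473 Akt read by FACS.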

[9] = molecular target: T2, Phosphatidylinositol 4,5-bisphosphate 3-kinase catalytic subunit delta isoform (Homo sapiens, UniProt O00329); experiment: Inhibition of human PI3Kdelta
T2 sequence (O00329 whole entry): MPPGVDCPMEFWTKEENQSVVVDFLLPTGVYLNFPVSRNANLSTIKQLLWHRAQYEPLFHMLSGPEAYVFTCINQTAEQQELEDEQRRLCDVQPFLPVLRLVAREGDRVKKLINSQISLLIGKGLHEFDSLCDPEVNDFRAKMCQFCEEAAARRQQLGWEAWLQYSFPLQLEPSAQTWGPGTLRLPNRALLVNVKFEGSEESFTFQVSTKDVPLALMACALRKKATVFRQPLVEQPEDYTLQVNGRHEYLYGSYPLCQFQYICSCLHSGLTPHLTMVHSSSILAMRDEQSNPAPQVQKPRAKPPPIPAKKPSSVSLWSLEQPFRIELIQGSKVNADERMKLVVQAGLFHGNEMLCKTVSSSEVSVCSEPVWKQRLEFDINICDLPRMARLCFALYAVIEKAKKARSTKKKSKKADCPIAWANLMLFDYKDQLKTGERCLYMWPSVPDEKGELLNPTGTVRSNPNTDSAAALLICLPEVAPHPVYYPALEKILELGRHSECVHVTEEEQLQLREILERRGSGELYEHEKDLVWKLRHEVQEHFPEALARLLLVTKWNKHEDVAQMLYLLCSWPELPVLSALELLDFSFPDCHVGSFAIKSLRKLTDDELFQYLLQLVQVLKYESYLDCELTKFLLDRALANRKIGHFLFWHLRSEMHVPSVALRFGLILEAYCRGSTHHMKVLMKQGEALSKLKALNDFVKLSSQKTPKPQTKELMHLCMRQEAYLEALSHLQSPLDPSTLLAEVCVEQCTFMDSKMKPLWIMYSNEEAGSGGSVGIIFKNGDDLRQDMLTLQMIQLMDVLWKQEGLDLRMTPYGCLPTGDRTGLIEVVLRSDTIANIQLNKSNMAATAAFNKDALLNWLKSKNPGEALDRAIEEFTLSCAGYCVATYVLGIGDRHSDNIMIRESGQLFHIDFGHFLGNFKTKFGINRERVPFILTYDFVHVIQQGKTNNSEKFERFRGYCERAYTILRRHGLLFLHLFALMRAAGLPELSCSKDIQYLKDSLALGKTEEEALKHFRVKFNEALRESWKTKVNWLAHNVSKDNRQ

[10] = Dissociation constant, pKa of the compound; assay type: physicochemical
Method in brief: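 UV-metric titration under argon at 25 ± 0.5 °C. 10 mM DMSO stock diluted into 0.15 M KCl containing 60, 50, 40 or 30 wt% MeOH, with 0.25 mM KH2PO4. Brought to pH 11.0 with 0.5 M KOH, then titrated with 0.5 M HCl to pH 4, at most 0.15 pH unit per step. UV 200-500 nm recorded after each addition; Yasuda-Shedlovsky extrapolation to zero cosolvent.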

[11] = molecular target: Phosphatidylinositol 4,5-bisphosphate 3-kinase catalytic subunit beta isoform (Homo sapiens, UniProt P42338); experiment: Inhibition of human PI3Kbeta
Phosphatidylinositol 4,5-bisphosphate 3-kinase catalytic subunit beta isoform, sequence (P42338 whole entry, canonical isoform): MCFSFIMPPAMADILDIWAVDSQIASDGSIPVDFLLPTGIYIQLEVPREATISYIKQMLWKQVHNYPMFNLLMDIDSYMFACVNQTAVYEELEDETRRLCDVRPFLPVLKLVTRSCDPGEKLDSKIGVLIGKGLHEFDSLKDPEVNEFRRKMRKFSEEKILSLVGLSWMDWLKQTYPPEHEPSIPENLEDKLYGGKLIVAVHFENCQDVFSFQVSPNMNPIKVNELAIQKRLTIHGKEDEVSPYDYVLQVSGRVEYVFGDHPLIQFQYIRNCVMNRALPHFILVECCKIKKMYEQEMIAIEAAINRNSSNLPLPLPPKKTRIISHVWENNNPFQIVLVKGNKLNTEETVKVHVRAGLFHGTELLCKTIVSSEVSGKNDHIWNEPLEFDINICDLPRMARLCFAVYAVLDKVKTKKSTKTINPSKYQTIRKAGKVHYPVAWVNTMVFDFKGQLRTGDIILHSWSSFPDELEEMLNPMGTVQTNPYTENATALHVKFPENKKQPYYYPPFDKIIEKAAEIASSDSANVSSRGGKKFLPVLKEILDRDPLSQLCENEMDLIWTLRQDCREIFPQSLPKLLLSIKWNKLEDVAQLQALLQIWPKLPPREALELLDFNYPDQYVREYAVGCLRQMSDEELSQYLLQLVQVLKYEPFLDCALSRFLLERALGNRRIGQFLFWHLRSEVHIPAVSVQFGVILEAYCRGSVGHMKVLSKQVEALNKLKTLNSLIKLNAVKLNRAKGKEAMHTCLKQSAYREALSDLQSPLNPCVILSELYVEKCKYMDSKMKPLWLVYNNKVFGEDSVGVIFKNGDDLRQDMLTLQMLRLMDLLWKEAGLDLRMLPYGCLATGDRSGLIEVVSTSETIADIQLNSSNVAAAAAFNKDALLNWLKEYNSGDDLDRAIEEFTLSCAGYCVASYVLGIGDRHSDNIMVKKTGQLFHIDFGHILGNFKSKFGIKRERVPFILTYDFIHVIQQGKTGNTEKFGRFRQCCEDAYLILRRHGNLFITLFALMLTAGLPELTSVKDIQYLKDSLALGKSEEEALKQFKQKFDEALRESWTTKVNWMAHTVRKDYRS

Row | Structure (SMILES) | IC50 [2] [nM] | IC50 [3] [nM] | other results
1 | O=C(O)Cc1cccc(-c2ccc(/C=C3\SC(=O)NC3=O)o2)c1 | – | – | inhibition [1]: 15%
2 | O=C1NC(=O)/C(=C/c2ccc(-c3ccc4c(c3)OCO4)o2)S1 | 20000 | 20000 | –
3 | O=C1NC(=O)/C(=C/c2ccc(-c3ccccc3F)o2)S1 | – | 1200 | –
4 | COC(=O)c1cccc(-c2ccc(/C=C3\SC(=O)NC3=O)o2)c1 | – | 13500 | –
5 | O=c1cc(N2CCOCC2)oc2c(-c3ccccc3)cccc12 [LY-294002] | – | – | IC50 [4]: 1010 nM; IC50 [5]: 10000 nM; IC50 [6]: 37000 nM; IC50 [7]: 1650 nM; Activity [8]: Active; IC50 [9]: 1330 nM
6 | Cc1ccc(O)c(-c2ccc(/C=C3\SC(=O)NC3=O)o2)c1 | 500 | 39 | IC50 [5]: 1060 nM; pKa [10]: 9.7
7 | O=C1NC(=O)/C(=C/c2ccc(-c3ccc(O)cc3O)o2)S1 | 190 | 20 | IC50 [5]: 3490 nM; pKa [10]: 8.7
8 | COc1cccc(-c2ccc(/C=C3\SC(=O)NC3=O)o2)c1 | – | 2600 | –
9 | Nc1ccc([N+](=O)[O-])cc1-c1ccc(/C=C2\SC(=O)NC2=O)o1 | – | – | inhibition [1]: 18%
10 | O=C1NC(=O)/C(=C/c2ccc(-c3ccccc3Cl)o2)S1 | – | 20000 | –
11 | CC(=O)Nc1ccccc1-c1ccc(/C=C2\SC(=O)NC2=O)o1 | – | – | inhibition [1]: 24%
12 | COC(=O)c1ccc(-c2ccc(/C=C3\SC(=O)NC3=O)o2)c(O)c1 | 210 | 29 | IC50 [5]: 720 nM; pKa [10]: 8.7
13 | O=C1NC(=O)/C(=C/c2ccc(-c3ccc([N+](=O)[O-])o3)o2)S1 | – | 20000 | –
14 | O=C1NC(=O)/C(=C/c2ccc(-c3ccc(O)cc3F)o2)S1 | 1000 | 260 | –
15 | O=C1NC(=S)S/C1=C\c1ccc(-c2ccc([N+](=O)[O-])cc2Br)o1 | – | 3600 | –
16 | O=C1NC(=O)/C(=C/c2ccc(-c3cccc(C(=O)O)c3)o2)S1 | – | 4300 | –
17 | O=C1NC(=O)/C(=C/c2ccc(-c3ccc(O)cc3)o2)S1 | 3600 | 380 | –
18 | O=C1NC(=S)S/C1=C\c1ccc(-c2cc([N+](=O)[O-])ccc2O)o1 | 600 | 200 | –
19 | COc1cc(F)ccc1-c1ccc(/C=C2\SC(=O)NC2=O)o1 | – | – | inhibition [1]: 11%
20 | N#Cc1ccc(O)c(-c2ccc(/C=C3\SC(=O)NC3=O)o2)c1 | 220 | 40 | pKa [10]: 7.3
21 | O=C1NC(=O)/C(=C/c2ccc(-c3ccccn3)o2)S1 | 185 | 110 | IC50 [5]: 3650 nM
22 | O=C1NC(=O)/C(=C/c2ccc(-c3cccnc3)o2)S1 | 630 | 950 | –

Row | Structure (SMILES) | IC50 [2] [nM] | IC50 [3] [nM] | other results
23 | O=C1NC(=O)/C(=C/c2ccc(-c3ccc(F)cc3O)s2)S1 | – | – | inhibition [1]: 4%
24 | O=C1NC(=O)/C(=C/c2ccc(-c3cccc([N+](=O)[O-])c3O)o2)S1 | 1250 | 80 | –
25 | O=C1NC(=O)/C(=C/c2ccc(-c3cc(Cl)ccc3O)o2)S1 | 545 | 43 | pKa [10]: 8.9
26 | O=C1NC(=O)/C(=C/c2ccc(-c3cc(F)ccc3O)o2)S1 | 455 | 37 | IC50 [5]: 1710 nM; pKa [10]: 9.1
27 | O=C1NC(=O)/C(=C/c2ccc(-c3cccc(O)c3)o2)S1 | 1800 | 290 | –
28 | O=C1NC(=O)/C(=C/c2ccc(-c3cc(O)ccc3O)o2)S1 | 100 | 20 | –
29 | O=C1NC(=O)/C(=C/c2ccc(-c3ccccc3)o2)S1 | – | 20000 | –
30 | O=C(O)Cc1ccccc1-c1ccc(/C=C2\SC(=O)NC2=O)o1 | – | – | inhibition [1]: 12%
31 | O=C1NC(=O)/C(=C/c2ccc(-c3cccc([N+](=O)[O-])c3)o2)S1 | – | – | inhibition [1]: 24%
32 | O=C1NC(=O)/C(=C/c2ccc(-c3ccccc3O)s2)S1 | – | – | inhibition [1]: 27%
33 | O=C1NC(=O)/C(=C/c2ccc(-c3ccccc3O)o2)S1 | 330 | 30 | IC50 [5]: 810 nM; pKa [10]: 9.5; IC50 [11]: 20000 nM; IC50 [9]: > 5000 nM
34 | O=C1NC(=O)/C(=C/c2ccc(-c3ccc(F)cc3F)o2)S1 | – | 3800 | –
35 | O=C1NC(=O)/C(=C/c2ccc(-c3ccoc3)o2)S1 | – | 840 | –
36 | O=C1NC(=S)S/C1=C\c1ccc(-c2cccc(C(=O)O)c2)o1 | > 20000 | 920 | –
37 | O=C1NC(=O)/C(=C/c2ccc(-c3cc(C(=O)O)ccc3O)o2)S1 | 1350 | 530 | pKa [10]: 8.6
38 | O=C1NC(=O)/C(=C/c2ccc(-c3cc(F)cc(F)c3O)s2)S1 | 340 | 29 | IC50 [5]: 1390 nM
39 | O=C1NC(=O)/C(=C/c2ccc(-c3cc(OC(F)(F)F)ccc3O)o2)S1 | 600 | 56 | IC50 [5]: 880 nM; pKa [10]: 8.7
40 | O=C1NC(=O)/C(=C/c2ccc(-c3ccccc3C(=O)O)o2)S1 | – | – | inhibition [1]: 4%
41 | O=C1NC(=O)/C(=C/c2ccc(-c3cccc4cccnc34)o2)S1 | – | – | inhibition [1]: 17%
42 | COc1ccccc1-c1ccc(/C=C2\SC(=O)NC2=O)o1 | – | – | inhibition [1]: 44%
43 | COC(=O)c1ccccc1-c1ccc(/C=C2\SC(=O)NC2=O)o1 | – | – | inhibition [1]: 2%
